Assay [1] concerns LoVo. The assay can be described thus: (§1) Inhibitory activity against human colon adenocarcinoma cell line LoVo/Dx. In kind it is functional, cell-based. The method, boiled down: (§2)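 LoVo and doxorubicin-resistant LoVo/Dx grown in Ham's F12 with 10% FCS, glutamine, BME vitamins, HEPES, pen/strep; 37 °C, CO2, mycoplasma-checked by DAPI. Seeded 2.5 × 10^4 cells/mL, preincubated 24 h, then drug exposure 144 h. MTT read-out at 570 nm; IC50 (μg/mL) as concentration inhibiting growth by 50%, at least three runs averaged.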

Assay [2] concerns LoVo. The assay can be described thus: Inhibitory activity against human colon adenocarcinoma cell line LoVo. In kind it is functional, cell-based. The procedure, abridged:
as §2

Assay [3] in a line: (§3) Resistance index as the ratio of IC50 value against LoVo/Dx to that of LoVo cell lines. In kind it is functional. The procedure, abridged:
(§4)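 LoVo and LoVo/Dx, each seeded 2.5 × 10^4 cells/mL, preincubated 24 h, exposed to drug 144 h; MTT formazan read at 570 nm. Resistance index = IC50 in LoVo/Dx divided by IC50 in LoVo.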

The subject of assay [4] is Nucleic Acid. The assay can be described thus: dichroism data for visible band in the compound to DNA in ETN. In kind it is nucleic-acid assay. The settings on record: Bos taurus. The method, boiled down:
(§5)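 Dichroism in Tris-EDTA-NaCl buffer, ionic strength 0.1, pH 7.0, 25 °C. CD given as Δε from ellipticity, path length and molar concentration. Linear dichroism with DNA oriented in rotating quartz cell at 600-800 rpm, four accumulations; ligand orientation angle derived from ligand/DNA reduced LD ratio, taking bases at 90°.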

For assay [5], the target named is Nucleic Acid. The assay can be described thus: Ki value was measured for the binding of compound to DNA in ETN. In kind it is nucleic-acid assay, Bos taurus. The procedure, abridged:
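UV-vis titration: DNA added to ligand at fixed concentration in 10 mM Tris, 2 mM EDTA, NaCl to ionic strength 0.15 M, pH 7.0, 25 °C. Bound/free ligand from absorbance at wavelength of largest change (isosbestic points present); intrinsic constant and site size fitted by least squares to the neighbour-exclusion equation.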

The subject of assay [6] is LoVo. Described as §3. In kind it is functional, Homo sapiens. The procedure, abridged: as §4
Assay [7] concerns HT-1080. The assay can be described thus: inhibit the cellular growth by 50% was determined against human tumor cell line HT1080. In kind it is functional, cell-based. The method, boiled down:
(§6)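 Fibrosarcoma HT-1080, colon HT-29, breast MCF-7 and melanoma A-375 adapted to complete RPMI 1640; seeded 2.5 × 10^4 cells/mL, preincubated 24 h, exposed to drug 144 h. MTT assay, formazan dissolved in DMSO, absorbance per well read; IC50 (M) taken as concentration giving 50% growth inhibition.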

In assay [8] the test system is HT-29. The description is as §1. In kind it is functional, cell-based. The settings on record: in the assay text read “HT-29” for “LoVo/Dx”.
Assay [9] has as its system HT-29. The assay can be described thus: Inhibitory activity against human tumor cell line HT-29. In kind it is functional, cell-based. The method, boiled down: as §6
The next assay deals with MCF7. The assay can be described thus: Inhibitory activity against human tumor cell line MCF-7 breast adenocarcinoma. In kind it is functional, cell-based. The method, boiled down:
as §6

Assay [10] concerns HT-1080. The assay can be described thus: Inhibitory activity against human tumor cell line HT1080. In kind it is functional, cell-based. The procedure, abridged: as §6
In assay [11] the test system is Nucleic Acid. Briefly: dichroism data for visible band in the compound to calf thymus DNA in ETN. The settings on record: Bos taurus. In kind it is nucleic-acid assay. The method, boiled down:
as §5

The subject of assay [12] is HT-29. Briefly: Inhibitory activity against human tumor cell line HT-29. In kind it is functional, cell-based. The method, boiled down:
as §6

Assay [13] concerns HT-1080. Briefly: Inhibitory activity against human tumor cell line HT1080. In kind it is functional, cell-based. The method, boiled down:
as §6

In another assay the test system is A-375. The assay can be described thus: Inhibitory activity against human tumor cell line […] melanoma. In kind it is functional, cell-based. The procedure, abridged:
as §6

Molecules are shown by their SMILES.

Consider `O=C1c2ccccc2C(=O)c2c(NCc3ccccc3)nnc(NCc3ccccc3)c21`, for which the IC50 was 1300 nM with LoVo [1] and 1400 nM with LoVo [2]. In addition, the RI in assay [3] is 0.9.

Consider `O=C1c2ccccc2C(=O)c2c(NCCN3CCCCC3)nnc(NCCN3CCCCC3)c21`, for which the IC50 in the assay on LoVo [1] stood at 1200 nM; in the assay on LoVo [2], 260 nM. Moreover, the RI in assay [3] worked out at 4.6.

`O=C1c2ccccc2C(=O)c2c(NCCNCCO)ccc(NCCNCCO)c21` [AMETANTRONE] yielded an LD in the assay with Nucleic Acid [4] of -0.13. The Ki at Nucleic Acid [5] was found to be 340000 M⁻¹. For the same compound, the 50% inhibitory concentration (IC50) in the assay with LoVo [1] was determined as 92000 nM; in the assay on LoVo [2], 580 nM. In the assay on LoVo [6], the RI came to 158.6.

`CN(C)CCNc1nnc(N)c2c1C(=O)c1ccccc1C2=O`: the IC50 is 34 nM with HT-1080 [7] and 6.5 nM in the assay on HT-29 [8].

Take `Cl.O=C1c2ccccc2C(=O)c2c(NCCNCCO)nnc(NCCNCCO)c21`: the IC50 with HT-29 [9] came out at 410 nM; in the assay on LoVo [1] it was 39000 nM; in the assay on MCF7, 720 nM; with LoVo [2], 2700 nM; with HT-1080 [10] it was 1300 nM. The compound also had an LD in the assay on Nucleic Acid [4] of -0.13. On Nucleic Acid [5], this compound had a Ki of 47000 M⁻¹. The RI in the assay with LoVo [6] was found to be 14.4.

`COc1cccc2c1C(=O)c1c(O)c3c(c(O)c1C2=O)C[C@@](O)(C(=O)CO)C[C@@H]3O[C@H]1C[C@H](N)[C@H](O)[C@H](C)O1` [DOXORUBICIN]: the half-inhibitory concentration (IC50) in the assay with LoVo [1] turned out to be 6000 nM; with LoVo [2], 43 nM. In addition, in assay [3], the RI is recorded as 139.5.

Turning to `CCN(CC)CCNc1nnc(NCCN(CC)CC)c2c1C(=O)c1ccccc1C2=O`, the IC50 was found to be 1700 nM in the assay on LoVo [1] and 180 nM in the assay with LoVo [2]. In addition, in assay [3], the RI was determined as 9.4.

For the compound `OCCNCCNc1nnc(NCCNCCO)c2cc3ccccc3cc12`, the IC50 with LoVo [1] is above 260000 nM; in the assay on LoVo [2], above 8100 nM.

For `Cl.O=C1c2ccccc2C(=O)c2c(NCCCO)nnc(NCCCO)c21`, the half-inhibitory concentration (IC50) with LoVo [1] is below 2000 nM; in the assay on LoVo [2], 76 nM. In addition, the RI in assay [3] is listed as below 26.

Regarding `CN(C)CCCNc1nnc(NCCCN(C)C)c2c1C(=O)c1ccccc1C2=O`, the half-inhibitory concentration (IC50) in the assay with LoVo [1] is 1000 nM; in the assay on LoVo [2], 49 nM. Moreover, the RI in assay [3] is 20.4.

On to `OCCCNc1nnc(NCCCO)c2cc3ccccc3cc12`, for which the concentration for half-maximal inhibition (IC50) in the assay on LoVo [1] is 36000 nM; with LoVo [2] it was above 9600 nM. For the same compound, in [3], the RI is recorded as above 3.7.

For `Cl.Nc1nnc(NCCNCCO)c2c1C(=O)c1ccccc1C2=O`, the Ki on Nucleic Acid [5] amounted to 45000 M⁻¹. The IC50 in the assay on MCF7 came out at 47 nM; in the assay on HT-29 [12] it was 5.2 nM; with HT-1080 [13], 8.3 nM; in the assay with A-375, 0.47 nM. This compound also showed an LD in the assay on Nucleic Acid [11] of -0.13.

Take `O=C1c2c(O)ccc(O)c2C(=O)c2c(NCCNCCO)ccc(NCCNCCO)c21` [MITOXANTRONE]: the concentration for half-maximal inhibition (IC50) in the assay on HT-29 [9] turned out to be 17 nM; in the assay on LoVo [1] it was 530 nM; in the assay on MCF7, 20 nM; in the assay with LoVo [2], 9.7 nM; with A-375, 26 nM; in the assay on HT-1080 [10], 66 nM. Also, the RI in assay [3] turned out to be 54.6.

Regarding `CN(C)CCNc1nnc(NCCN(C)C)c2c1C(=O)c1ccccc1C2=O.Cl`, the IC50 with HT-29 [9] turned out to be 9.4 nM; in the assay with LoVo [1], 440 nM; with MCF7, 0.95 nM; with LoVo [2], 73 nM; in the assay on A-375 it was 33 nM; with HT-1080 [10] it was 46 nM. Also, the RI in [3] came out at 6.

By IC50 is commonly meant the concentration needed to halve the response being measured.

The values above are taken from ChEMBL document CHEMBL1128703, “Chromophore-modified antitumor anthracenediones: synthesis, DNA binding, and cytotoxic activity of 1,4-bis[(aminoalkyl)amino]benzo[g]-phthalazine-5,10-diones” (J Med Chem, 1995).
